Reference: paper PMC10100021 (Chemistry, an Asian Journal, 2022)
Read-outs that look alike come from different tables or passages of the source.

Experiments:
CYP199A4 [1] = molecular target: T1, CYP199A4 (Rhodopseudomonas palustris, UniProt Q2IU02); assay: Product distribution of enzyme-catalyzed oxidation by HPLC / GC-MS; format: biochemical, Rhodopseudomonas palustris HaA2
T1 sequence (Q2IU02 1-410): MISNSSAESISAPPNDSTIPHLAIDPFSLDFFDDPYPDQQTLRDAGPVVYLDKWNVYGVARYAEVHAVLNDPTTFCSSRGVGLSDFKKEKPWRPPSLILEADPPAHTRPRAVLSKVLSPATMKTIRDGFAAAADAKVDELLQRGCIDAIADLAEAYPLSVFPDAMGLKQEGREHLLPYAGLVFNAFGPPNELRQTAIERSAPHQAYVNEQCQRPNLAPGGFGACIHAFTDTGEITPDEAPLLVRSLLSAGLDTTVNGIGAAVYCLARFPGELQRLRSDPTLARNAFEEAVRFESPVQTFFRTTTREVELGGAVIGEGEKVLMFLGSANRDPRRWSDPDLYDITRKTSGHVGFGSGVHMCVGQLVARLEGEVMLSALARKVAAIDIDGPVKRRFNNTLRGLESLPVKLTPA
In short: (§1)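 Products of in vitro turnovers quantified by HPLC against product-standard calibrations. Sample: 132 μL reaction mix plus 2 μL of 10 mM 9-hydroxyfluorene in ethanol as internal standard (diphenylmethane for the isopropyl substrate), then 66 μL acetonitrile. Standards made by whole-cell E. coli oxidation or borohydride reduction, or estimated from the closest analogue. Derivatized samples identified by GC-MS on a DB-5 column.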

CYP199A4 [2] = molecular target: T1, CYP199A4; assay: In vitro NADH oxidation activity assay; format: biochemical, Rhodopseudomonas palustris HaA2; conditions: for PFR (product formation rate): HaPuR:HaPux:CYP199A4 1:10:1, 0.5 μM CYP, 50 mM Tris pH 7.4; for Coupling (percentage of NADH utilized for the formation of products): WT CYP199A4
In short: (§2)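 Turnover run at 30 °C in oxygenated 50 mM Tris, pH 7.4, with 5 μM HaPux, 0.5 μM HaPuR and 0.5 μM CYP199A4 (WT or F298V). Started with substrate at 1 mM final. Product formation rate and coupling from quantified products. H2O2 by HRP/phenol/4-aminoantipyrine assay. Mean ±S.D., n≥3.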

CYP199A4 [3] = molecular target: T1, CYP199A4; assay: Hydrogen peroxide uncoupling, HRP/phenol/4-aminoantipyrine assay; format: biochemical, Rhodopseudomonas palustris HaA2; conditions: WT CYP199A4, HRP assay
In short: as §2

CYP199A4 [4] = molecular target: T1, CYP199A4; assay: Spin state shift; format: binding, Rhodopseudomonas palustris HaA2; conditions: WT CYP199A4, 50 mM Tris pH 7.4
In short: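 UV-visible spectra of CYP199A4 recorded at 30±0.5 °C after substrate addition. Percentage shift from low-spin to high-spin heme estimated to approximately ±5% by a previously described method.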

CYP199A4 [5] = molecular target: T1, CYP199A4; assay: Dissociation constant determination by substrate binding titration; set-up: species or system Rhodopseudomonas palustris HaA2; conditions: WT CYP199A4, 50 mM Tris pH 7.4
In short: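 CYP199A4 at 0.5–1.5 μM in 50 mM Tris, pH 7.4, held at 30 °C. Substrate titrated in from 1, 10 or 100 mM ethanol stocks. Soret band peak-to-trough absorbance difference recorded over 700–250 nm. Percentage high-spin shift estimated to about ±5%. Kd fitted from the ΔA titration data.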

CYP199A4 [6] = molecular target: T1, CYP199A4; conditions: WT CYP199A4, cited from earlier work; for shift to the high‐spin form of ferric CYP199A4: ref 9c, 14, 17; for HS (%), change in the heme spin state from low‐spin to high‐spin upon addition of substrate: reported previously
CYP199A4 [7] = molecular target: T1, CYP199A4; conditions: WT CYP199A4; reported previously; cited from earlier work
CYP199A4 [8] = molecular target: T1, CYP199A4; conditions: WT CYP199A4; reported previously; cited from earlier work; remark: listed apart in the source
F298V mutant of CYP199A4 [9] = assay: Spin state shift assay with F298V mutant; format: binding, Rhodopseudomonas palustris HaA2
F298V mutant of CYP199A4 [10] = assay: In vitro NADH oxidation activity assay with F298V mutant; format: biochemical, Rhodopseudomonas palustris HaA2
In short: as §2

F298V mutant of CYP199A4 [11] = assay: Product distribution of oxidation by F298V mutant; format: biochemical, Rhodopseudomonas palustris HaA2
In short: as §1

[12] = WT CYP199A4, min^−1 abbreviates nmol.nmol‐CYP^−1.min^−1
[13] = listed as 4‐n‐propylbenzoic acid

Structure (SMILES)	PFR (product formation rate) (CYP199A4 [2]) [nmol.nmol‐CYP^−1.min^−1]	Coupling (percentage of NADH utilized for the formation of products) (CYP199A4 [2]) [%]	product formation rate (CYP199A4 [2]; [12]) [min⁻¹]	HS (%), change in the heme spin state from low‐spin to high‐spin upon addition of substrate (CYP199A4 [4]) [%]	Kd (CYP199A4 [5]) [nM]	epoxide further oxidation product, share of total products (CYP199A4 [1]; WT CYP199A4, in vitro turnover) [%]	shift to the high‐spin form of ferric CYP199A4 (CYP199A4 [6]) [%]	HS (%), change in the heme spin state from low‐spin to high‐spin upon addition of substrate (CYP199A4 [6]) [%]	Coupling (percentage of NADH utilized for the formation of products) (CYP199A4 [8]) [%]	NADH (frequency of NADH oxidation) (CYP199A4 [8]) [nmol.nmol‐CYP^−1.min^−1]	PFR (product formation rate) (CYP199A4 [8]) [nmol.nmol‐CYP^−1.min^−1]	further results
CCc1ccc(C(=O)O)cc1 [4‐ethylBA, 4‐ethylbenzoic acid]							≥ 95	≥95	64±4	812±7	525±88	Kd (CYP199A4 [7]): 340 ± 20 nM
CC(C)c1ccc(C(=O)O)cc1 [4‐isopropylBA, 4‐isopropylbenzoic acid]							≥ 95	≥95	68±1	325±36	221±27	Kd (CYP199A4 [7]): 290 ± 10 nM
CCCc1ccc(C(=O)O)cc1 [4‐n‐propylBA, 4‐n‐propylbenzoic acid]	594±72	86±8		≥95	540 ± 20	12						shift to the high‐spin form (F298V mutant of CYP199A4 [9]): ≥ 95%; NADH oxidation rate (F298V mutant of CYP199A4 [10]): 378 ± 5 min⁻¹; coupling efficiency (F298V mutant of CYP199A4 [10]): 71%; Coupling (percentage of NADH utilized for the formation of products) (CYP199A4 [2]; [13]): 86%; Cβ hydroxylation product 4‐(2‐hydroxypropyl)benzoic acid (F298V mutant of CYP199A4 [11]): almost none; metabolites arising from initial desaturation, share of total products (F298V mutant of CYP199A4 [11]): 73%; HS (%), change in the heme spin state from low‐spin to high‐spin upon addition of substrate (CYP199A4 [4]; [13]): ≥ 95%
CC(C)(C)c1ccc(C(=O)O)cc1 [4‐t‐butylBA, 4‐t‐butylbenzoic acid]							≥ 95	≥95	100±13	227±4	227±32	

The next lines start with results.

PFR (product formation rate) (CYP199A4 [2]) [nmol.nmol‐CYP^−1.min^−1]	Coupling (percentage of NADH utilized for the formation of products) (CYP199A4 [2]) [%]	product formation rate (CYP199A4 [2]; [12]) [min⁻¹]	HS (%), change in the heme spin state from low‐spin to high‐spin upon addition of substrate (CYP199A4 [4]) [%]	Kd (CYP199A4 [5]) [nM]	epoxide further oxidation product, share of total products (CYP199A4 [1]; WT CYP199A4, in vitro turnover) [%]	Structure (SMILES)	shift to the high‐spin form of ferric CYP199A4 (CYP199A4 [6]) [%]	HS (%), change in the heme spin state from low‐spin to high‐spin upon addition of substrate (CYP199A4 [6]) [%]	Coupling (percentage of NADH utilized for the formation of products) (CYP199A4 [8]) [%]	NADH (frequency of NADH oxidation) (CYP199A4 [8]) [nmol.nmol‐CYP^−1.min^−1]	PFR (product formation rate) (CYP199A4 [8]) [nmol.nmol‐CYP^−1.min^−1]	further results
170±22	45±5	170	≥95	280 ± 20		O=C(O)c1ccc(C2CC2)cc1 [4‐cyclopropylBA, 4‐cyclopropylbenzoic acid]						Cα–Cβ desaturation alkene product, share of total products (CYP199A4 [1]; WT CYP199A4, in vitro turnover): No desaturation was observed; NADH oxidation rate (CYP199A4 [2]; [12]): 383 min⁻¹; hydrogen peroxide uncoupling (CYP199A4 [3]): ≤ 2%; HS (%), change in the heme spin state from low‐spin to high‐spin upon addition of substrate (CYP199A4 [4]; listed as 4‐cyclopropylbenzoic acid): ≥ 95%
146±21	41±5	146	>95	590 ± 30		CC(C)Cc1ccc(C(=O)O)cc1 [4‐isobutylBA, 4‐isobutylbenzoic acid]						
67±3	40±1	67	90	390 ± 40	2	CCCCc1ccc(C(=O)O)cc1 [4‐n‐butylBA, 4‐n‐butylbenzoic acid]						unidentified minor product, share of total products (CYP199A4 [1]; WT CYP199A4, HPLC): < 2%; Cα–Cβ desaturation alkene product, share of total products (CYP199A4 [1]; WT CYP199A4, in vitro turnover): 50%; Cβ hydroxylation product, share of total products (CYP199A4 [1]; WT CYP199A4, in vitro turnover): did not generate any detectable product
147±12	53±2	147	≥95	160 ± 30	3	CCCCCCCc1ccc(C(=O)O)cc1 [4‐n‐heptylBA, 4‐n‐heptylbenzoic acid]						Coupling (percentage of NADH utilized for the formation of products) (CYP199A4 [2]; listed as 4‐n‐heptylbenzoic acid): 53%
